Published values collected from several papers.
Compare with care: the assays were run in different laboratories.
Target: Phosphorylase b kinase gamma catalytic chain, liver/testis isoform (PHKG2, Homo sapiens, UniProt P15735)
Sequence (P15735 1-406, as in one of the studies): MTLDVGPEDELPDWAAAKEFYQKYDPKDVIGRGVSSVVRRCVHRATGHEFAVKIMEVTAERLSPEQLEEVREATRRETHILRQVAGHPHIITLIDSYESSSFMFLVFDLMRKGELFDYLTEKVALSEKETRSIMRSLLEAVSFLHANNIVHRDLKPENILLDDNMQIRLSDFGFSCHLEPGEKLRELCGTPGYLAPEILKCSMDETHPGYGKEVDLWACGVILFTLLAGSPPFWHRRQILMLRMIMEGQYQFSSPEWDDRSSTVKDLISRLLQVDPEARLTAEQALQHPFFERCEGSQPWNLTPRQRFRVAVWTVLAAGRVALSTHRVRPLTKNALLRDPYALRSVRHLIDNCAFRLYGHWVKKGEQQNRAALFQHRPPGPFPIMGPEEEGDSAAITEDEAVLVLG

Compound | observed | mode | method | cell line | concentration | quantity | value
CC/C(=N\NC(=O)NCc1cccc(O)c1)c1ccc(O)c(C)c1O | enzyme activity | inhibitor | – | – | 0.1 µM | inhibition | -2.9%
N#CCCc1ccc2c(c1)-c1[nH]c3ccc([N+](=O)[O-])cc3c1CC(=O)N2 | cell-free assay | – | – | – | 0.5 µM | remaining signal | 99.1%
Cc1ccc(Nc2nccc(N(C)c3ccc4c(C)n(C)nc4c3)n2)cc1S(N)(=O)=O | enzyme activity | inhibitor | – | – | 0.3 µM | inhibition | -4%
COc1cc(Cl)c(C(=O)N[C@@H](CN[C@H]2CC[C@@H](N)CC2)Cc2ccc(C#N)cc2)cc1-c1ccc(CN[C@H](C)c2ccc(C)cc2)o1 | enzyme activity | inhibitor | – | – | 1 µM | remaining activity | 103%
O=C(Nc1cnn(-c2csc(C(=O)NC3COC3)c2)c1)Nc1c(F)cccc1Cl | enzyme activity | inhibitor | – | – | 5 µM | remaining activity | 131%
NS(=O)(=O)c1cc(NC(=O)C2(c3ccccc3Cl)CC2)ccc1Oc1cccc(Cl)c1 | cell-free assay | – | competition with immobilised ligand | – | 1 µM | remaining binding | 100%
Clc1ccc(Nc2nnc(Cc3ccncc3)c3ccccc23)cc1 | cell-free assay | – | – | – | 0.5 µM | remaining signal | 91.8%
CC(C)(C)c1nc2c(s1)c1nc(N)ncc1c1ccc(NS(=O)(=O)c3c(F)cccc3F)c(F)c12 | enzyme activity | inhibitor | radiometric | – | 1 µM | remaining activity | 92%
Cc1cnc(NC2CCOCC2)nc1-n1cnc(C(=O)NC(CN)c2cc(F)cc(Cl)c2)c1 (stereo not drawn) | enzyme activity | inhibitor | radiometric | – | 1 µM | remaining activity | 97%
COc1cc2c(Nc3ccc(Br)cc3F)ncnc2cc1OCC1CCN(C)CC1 | cell-free assay | – | – | – | 0.5 µM | remaining signal | 99.1%
CNCc1ccccc1-c1csc([C@H](C)Nc2nc(C)nc3cc(OC)c(OC)cc23)c1 | cell-free assay | – | competition with immobilised ligand | – | 1 µM | remaining binding | 100%
COc1ccc(COc2ccc(Cc3cnc(N)nc3N)cc2OC)cc1 | cell-free assay | – | – | – | 0.5 µM | remaining signal | 106%
Cc1ccc(C(=O)NCc2ccsc2)cc1C#Cc1cn(C(C)C)c2ncnc(N)c12 | enzyme activity | inhibitor | – | – | 1 µM | activity vs control | 110%
Cc1sc(C(=O)NC2COC2)cc1-n1cc(NC(=O)Nc2c(F)cccc2Cl)cn1 | enzyme activity | inhibitor | – | – | 10 µM | remaining activity | 88.5%
CNc1cc(Oc2cc(C(=O)Nc3cc(N4CCN(C)CC4)cc(C(F)(F)F)c3)ccc2C)ncn1 | target engagement in cells | inhibitor | chemoproteomics | Huh-7 | 1 µM | inhibition | -18.1%
CC(C)CC(=O)N1CCc2nc(-c3ccc(Br)cc3)nc(N(C)Cc3ccccc3)c2C1 | cell-free assay | – | competition with immobilised ligand | – | 0.1 µM | remaining binding | 100%
Nc1ncnc2occ(-c3ccc(NC(=O)Nc4cc(C(F)(F)F)ccc4F)cc3)c12 | cell-free assay | inhibitor | – | – | 20 µM | remaining signal | 53%
O=C(Nc1cccnn1)N1CC(C/C=C/c2cncc(Oc3ccc(C(F)(F)F)cn3)n2)C1 | cell-free assay | – | competition with immobilised ligand | – | 1 µM | remaining binding | 100%
c1ccc(CNc2nc(N3CCOc4ccccc43)nc3c2CCCC3)cc1 | target engagement in cells | inhibitor | chemoproteomics | – | 20 mM | inhibition | -2.7%
O=C(Nc1cccnn1)N1CCC(=Cc2cccc(Oc3ccc(C(F)(F)F)cn3)c2)CC1 | cell-free assay | – | competition with immobilised ligand | – | 1 µM | remaining binding | 88%
COc1cc2ncnc(Nc3ccc(Oc4ccccc4)cc3C)c2cc1OC | enzyme activity | inhibitor | – | – | 1 µM | inhibition | 0%
CCCCN(CCCC)C(=O)CN1C[C@@H](c2cc(OC)c3c(c2)OCO3)[C@H](C(=O)O)[C@H]1CC(C)(C)CCC | cell-free assay | – | competition with immobilised ligand | – | 1 µM | remaining binding | 100%
Oc1cccc(-c2nc(N3CCOCC3)c3oc4ncccc4c3n2)c1 | cell-free assay | – | – | – | 0.5 µM | remaining signal | 99.1%
CCC(=O)N[C@H]1CC[C@@H](C(=O)N(C)c2ccc(-c3nc4ccccc4o3)cc2)C1 | cell-free assay | – | competition with immobilised ligand | – | 1 µM | remaining binding | 100%
CCN(CC)CCNC(=O)c1c(C)[nH]c(/C=C2\C(=O)Nc3ccc(F)cc32)c1C | enzyme activity | inhibitor | – | – | 10 µM | inhibition | 101%
CCCS(=O)(=O)Nc1ccc(F)c(C(=O)c2c[nH]c3ncc(-c4ccc(Cl)cc4)cc23)c1F | enzyme activity | inhibitor | – | – | 1 µM | inhibition | < 10%
COCCOc1nc(-c2ccc(Cl)nc2)nc2c1CN(C(=O)c1ncn3ccccc13)CC2 | cell-free assay | – | competition with immobilised ligand | – | 0.1 µM | remaining binding | 100%
